The results in this text go back to ChEMBL document CHEMBL1139595, “Inhibition of IKK-2 by 2-[(aminocarbonyl)amino]-5-acetylenyl-3-thiophenecarboxamides” (Bioorg Med Chem Lett, 2005).

pIC50: −log10 of the molar value.

In assay [1] the target is T1, Inhibitor of nuclear factor kappa-B kinase subunit beta (Homo sapiens, UniProt O14920).
T1 sequence (O14920 whole entry): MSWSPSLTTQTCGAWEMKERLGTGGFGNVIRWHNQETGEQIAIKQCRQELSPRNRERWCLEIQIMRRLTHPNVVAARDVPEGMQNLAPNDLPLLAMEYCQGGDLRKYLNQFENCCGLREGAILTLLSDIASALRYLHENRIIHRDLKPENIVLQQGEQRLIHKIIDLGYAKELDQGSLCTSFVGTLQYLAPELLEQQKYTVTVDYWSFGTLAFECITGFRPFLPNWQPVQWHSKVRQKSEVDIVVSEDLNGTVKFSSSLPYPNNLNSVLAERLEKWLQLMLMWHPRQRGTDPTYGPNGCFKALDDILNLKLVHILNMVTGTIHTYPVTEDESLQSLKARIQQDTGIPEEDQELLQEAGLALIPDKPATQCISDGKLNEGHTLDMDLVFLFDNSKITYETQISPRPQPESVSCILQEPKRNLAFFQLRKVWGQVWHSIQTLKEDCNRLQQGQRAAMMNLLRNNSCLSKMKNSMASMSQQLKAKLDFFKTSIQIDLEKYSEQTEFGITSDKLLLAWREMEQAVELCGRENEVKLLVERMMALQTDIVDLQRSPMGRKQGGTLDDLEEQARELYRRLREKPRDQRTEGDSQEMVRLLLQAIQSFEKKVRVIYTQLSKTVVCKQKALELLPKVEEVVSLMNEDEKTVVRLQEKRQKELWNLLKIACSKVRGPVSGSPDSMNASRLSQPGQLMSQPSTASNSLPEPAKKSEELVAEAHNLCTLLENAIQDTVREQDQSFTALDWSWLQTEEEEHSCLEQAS
The experiment in a line: Inhibitory concentration against human recombinant I-kappa-B-kinase 2 from 3 experiments.

Assay [2] can be described thus: Inhibitory concentration against interleukin-8 production in rheumatoid arthritis-derived synovial fibroblasts (RASFs) from 2 experiments. To be noted: Homo sapiens. The format is functional. An outline of the steps:
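Primary RASF from knee synovectomy tissue, grown in DMEM high glucose with 15% bovine serum and gentamicin. 1.5×10^4 cells/well attached overnight, moved to DMEM with 1% serum. Pre-treated 1 h with a seven-point dose series in 0.2% Me₂SO, then stimulated overnight with 1 ng/mL IL-1β. IL-8 in supernatant measured by ELISA; IC50 from curve.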

A short description of assay [3]: Lethal concentration towards rheumatoid arthritis-derived synovial fibroblasts using Alamar Blue reagent. The format is functional. The settings on record: Homo sapiens; read-out: LC50 (the source's name). Put shortly: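 Primary RASF from knee synovectomy tissue, cultured in DMEM high glucose with 15% bovine serum; 1.5×10^4 cells/well in 1% serum, pre-treated 1 h with seven-point inhibitor doses in 0.2% Me2SO, then stimulated overnight with 1 ng/mL IL-1β. After removing the supernatant, Alamar Blue added, 2.5 h at 37 °C, 5% CO2; fluorescence read, LC50 derived.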

The target in assay [4] is T2, Inhibitor of nuclear factor kappa-B kinase subunit beta (Homo sapiens) (UniProt O14920).
T2 sequence (whole entry): T1 sequence (O14920 whole entry)
The experiment in a line: Ratio of inhibitory concentration of rheumatoid arthritis-derived synovial fibroblasts to human recombinant I-kappa-B-kinase 2. The class given is functional.

As for `NC(=O)Nc1sc(C#Cc2cccc(NC(=O)c3ccncc3)c2)cc1C(N)=O`, the negative logarithm of the IC50 (pIC50) in assay [1] was 5.73.
In the case of `NC(=O)Nc1sc(C#Cc2cccc(O)c2)cc1C(N)=O`, the pIC50 in assay [2] was 6.24; in assay [1], 6.52. Moreover, the CC50 in assay [3] amounted to 2720 nM. Moreover, the Ratio in assay [4] worked out at 1.9.
For the molecule `NC(=O)Nc1sc(C#Cc2cccc(N)c2)cc1C(N)=O`, the pIC50 in assay [1] is 6.15.
As to `NC(=O)Nc1sc(C#Cc2csc(CO)c2)cc1C(N)=O`, the pIC50 is 5.95 in assay [2] and 6.71 in assay [1]. The CC50 in assay [3] was over 30000 nM. In addition, the Ratio in assay [4] is 5.8.
For the molecule `NC(=O)Nc1sc(C#CC2CC2)cc1C(N)=O`, the negative logarithm of the IC50 (pIC50) is 5.51 in assay [2] and 6.56 in assay [1]. Further, the CC50 in assay [3] was over 30000 nM. The Ratio in assay [4] came to 11.
Turning to `NC(=O)Nc1sc(C#Cc2cccc(NC(=O)c3ccccn3)c2)cc1C(N)=O`, in assay [1], the pIC50 was under 4.70.
Consider `Cc1ccccc1C#Cc1cc(C(N)=O)c(NC(N)=O)s1`, for which the negative-log IC50 (pIC50) in assay [1] is 6.15.
Same read-out and setting: the value for `NC(=O)Nc1sc(C#Cc2cccc(NC(=O)c3ccccc3)c2)cc1C(N)=O` was 6.15.
In the case of `CS(=O)(=O)Nc1cccc(C#Cc2cc(C(N)=O)c(NC(N)=O)s2)c1`, the negative-log IC50 (pIC50) in assay [2] is 4.89; in assay [1], 6.34. Moreover, the CC50 in assay [3] was over 30000 nM. For the same molecule, in assay [4], the Ratio came out at 28.
Take `NC(=O)Nc1sc(C#Cc2ccccc2F)cc1C(N)=O`: in assay [1], the negative logarithm of the IC50 (pIC50) was 6.21.
Still for that read-out and setting: the result for `CC(=O)Nc1cccc(C#Cc2cc(C(N)=O)c(NC(N)=O)s2)c1` reads 6.02; that for `NC(=O)Nc1sc(C#Cc2ccccc2Cl)cc1C(N)=O`, 6.00.
On to `N#Cc1cc(C#Cc2cc(C(N)=O)c(NC(N)=O)s2)cs1`, for which the negative logarithm of the IC50 (pIC50) in assay [2] was 6.08; in assay [1] it was 6.48. In addition, the CC50 in assay [3] was over 30000 nM. Besides, the Ratio in assay [4] is 2.5.
Take `NC(=O)Nc1sc(C#Cc2cccc(NC(=O)C(F)(F)F)c2)cc1C(N)=O`: the pIC50 in assay [1] was 6.01.
On the same count and under the same terms, the result for `CCC(O)c1cc(C#Cc2cc(C(N)=O)c(NC(N)=O)s2)cs1` (stereo not drawn) reads 6.33.
Turning to `COC(=O)NCCC(=O)Nc1cccc(C#Cc2cc(C(N)=O)c(NC(N)=O)s2)c1`, the negative logarithm of the IC50 (pIC50) in assay [1] is 5.36.
As to `CC(C)C(O)c1cc(C#Cc2cc(C(N)=O)c(NC(N)=O)s2)cs1` (stereo not drawn), the negative logarithm of the IC50 (pIC50) in assay [1] was 6.25.
For `NC(=O)c1sc(-c2ccsc2)cc1N`, in assay [1], the negative logarithm of the IC50 (pIC50) is 4.95.
Consider `NC(=O)Nc1sc(C#Cc2cccc(F)c2)cc1C(N)=O`, for which the pIC50 in assay [2] is 5.78; in assay [1] it was 6.48. Besides, the CC50 in assay [3] was over 30000 nM. Also, the Ratio in assay [4] turned out to be 5.
On to `CN(C)CC(=O)Nc1cccc(C#Cc2cc(C(N)=O)c(NC(N)=O)s2)c1`, for which the pIC50 in assay [1] was 5.73.
Take `NC(=O)Nc1sc(C#Cc2ccsc2)cc1C(N)=O`: the pIC50 in assay [2] is 5.93; in assay [1], 6.38. Further, in assay [3], the CC50 was over 30000 nM. In assay [4], the Ratio turned out to be 2.8.
As to `NC(=O)Nc1sc(C#Cc2cccc(NC(=O)c3cccnc3)c2)cc1C(N)=O`, in assay [1], the negative-log IC50 (pIC50) is 6.25.
